From PubChem
Shown are actives, neighbours in structure and some others; about 2.3% of the full set was active somewhere.
ARFGAP1 inhibitor = inhibitors of rat ARFGAP1 GAP activity, primary screen, biochemical, fluorescence polarization, GDP tracer; Arfgap1-stimulated ARF1 GTP hydrolysis, GDP FP detection; inhibition, % at 16.5 µM; 360,000 tested, 0.26% active; ADP-ribosylation factor GTPase-activating protein 1 (Rattus norvegicus), Q62848; AID 651572, 2012;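 active means inhibition above a per-plate limit, mean inhibition of low control wells plus 3 SD, cut at about 25% in these data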;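 further: 0% = DMSO wells with enzyme and 100% = wells lacking Arfgap1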
Target sequence (Q62848 1-136 limits assumed): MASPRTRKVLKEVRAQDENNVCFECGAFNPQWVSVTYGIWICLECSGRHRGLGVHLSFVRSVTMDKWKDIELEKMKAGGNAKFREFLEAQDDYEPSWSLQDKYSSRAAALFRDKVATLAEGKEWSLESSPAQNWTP
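Material: truncated rat Arfgap1 GAP domain; Incubation: compound-enzyme preincubation 20 min, reaction 120 min, detection 60 min, 25 °C; Read-out: percent inhibition of Arfgap1-stimulated GTP hydrolysis; Technique: FP, GDP Alexa 633 tracer displaced from anti-GDP antibody, 620/688 nm; Controls: No-Arfgap1 wells (100%) versus DMSO full-reaction wells (0%); Replication: single well per compound.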
SKKanGAS inh = S. pyogenes SKKanGAS growth inhibitors in kanamycin, primary screen, streptokinase expression inhibitor project, SKKanGAS strain, BacTiter-Glo luminescence; 6 h; inhibition, % at 7.5 µM; 300,000 tested, 1.3% active;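 active means mean replicate score, as percent of positive control median, at least 50; inconclusive means mean below 50 but one replicate at or above 50; inactive means mean and every replicate below 50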;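 further: strain carries kanamycin resistance gene driven by streptokinase promoter and grows in 40 µg/ml kanamycin; loss of luminescence reflects streptokinase promoter inhibition or plain growth inhibition; 0% = median of DMSO wells and 100% = positive control at its reference dose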
ASAP1 inh = inhibitors of human ASAP1 ArfGAP activity, primary screen, biochemical, fluorescence polarization | inhibition, % at 16.5 µM | ASAP1-stimulated ARF1 GTP hydrolysis, GDP FP detection | 360,000 tested, 0.19% active; in the data active means inhibition above about 25%;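 further: 0% = vehicle with enzyme and substrate and 100% = no enzyme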
Target sequence (Q9ULH1 325-724 limits assumed): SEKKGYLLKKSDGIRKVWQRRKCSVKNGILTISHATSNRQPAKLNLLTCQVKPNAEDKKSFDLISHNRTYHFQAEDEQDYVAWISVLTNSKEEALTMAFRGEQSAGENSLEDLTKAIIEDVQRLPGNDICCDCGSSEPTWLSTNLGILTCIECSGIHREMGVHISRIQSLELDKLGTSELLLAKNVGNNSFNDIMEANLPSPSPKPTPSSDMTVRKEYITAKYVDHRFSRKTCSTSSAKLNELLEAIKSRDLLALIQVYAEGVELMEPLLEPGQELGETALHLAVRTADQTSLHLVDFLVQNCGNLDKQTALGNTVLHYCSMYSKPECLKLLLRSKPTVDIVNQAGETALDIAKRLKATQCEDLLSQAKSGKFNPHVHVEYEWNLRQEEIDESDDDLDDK
sPLA2-III inh = human group III sPLA2 inhibitors, primary screen, biochemical, QFRET, BODIPY PC-A2 liposome substrate | Group 3 secretory phospholipase A2 (Homo sapiens), Q9NZ20 | QFRET BODIPY PC-A2 liposome hydrolysis, fluorescence | inhibition, % at 12.2 µM | 370,000 tested, 0.56% active | AID 743126, 2013;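 active means inhibition above mean plus 3 SD of compounds lying within the high and low control bounds, cut at about 19% in these data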;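 further: 0% = median of test compound wells and 100% = no enzyme DMSO wells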
Calb FLC = C. albicans growth inhibition with fluconazole, primary screen, CaCi-2 strain, Alamar Blue fluorescence; C. albicans CaCi-2 + fluconazole, 48 h; growth inhibition, % (test concentration not listed); 300,000 tested, 0.57% active;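 active means growth inhibition above about 58% in most replicates, limit read from the data, passing the limit was not always enough; inconclusive means exactly half the replicates above a set limit; inactive means most replicates below a set limit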;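 further: all wells also contain fluconazole at 8 µg/ml as a sub-toxic cotreatment; 0% = median of DMSO wells and 100% = median of geldanamycin control wells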
The depositor's hits bear a star; ? = inconclusive; / = no result given.

SMILES	ARFGAP1 inhibitor	SKKanGAS inh	ASAP1 inh	sPLA2-III inh	Calb FLC
Cc1ccc(Cl)c(OCC(=O)Nc2ccccc2N2CCCCC2)c1	-1	?	2	7	-3
COCC1=C(C(=O)OC(C)OC(=O)OC(C)C)N2C(=O)[C@@H](NC(=O)/C(=N\OC)c3csc(N)n3)[C@H]2SC1 (some centres undefined)	4	102*	-8	-6	/
CO/N=C(\C(=O)N[C@@H]1C(=O)N2C(C(=O)O)=C(COC(N)=O)CS[C@H]12)c1ccco1	8	102*	3	4	/
O=C(Nc1ccc(Cl)c(-c2nc3ccccc3[nH]2)c1)c1ccc2c(c1)OCO2	-6	17	11	-15	-5
N#CC1CC(c2ccccc2)=NN1c1ccccc1[N+](=O)[O-] (centres undefined)	-2	-8	15	-2	85*
O=C1CC(SC(=Nc2ccccc2)Nc2ccccc2)C(=O)N1c1ccc(Cl)c(Cl)c1 (centres undefined)	14	72*	11	12	-2
CC(=O)Cc1nsc(Nc2ccc(Cl)cc2)n1	3	/	13	-31	118*
CC(=O)Nc1nc2ccccc2n1Cc1ccccc1Cl	6	52*	10	18	0
CN[C@H]1C[C@@H](c2ccccc2Br)N(C(C)=O)C[C@H]1CO	3	/	0	0	/
COc1ccc(-c2csc(Nc3ccc(S(=O)(=O)Nc4cc(C)on4)cc3)n2)cc1C	-17	68*	-8	-111	-18
CN(C)C(=O)c1cn(-c2ccccc2)nc1-c1cccs1	-1	3	-5	-1	106*
CC1=NOC(=O)/C1=C\c1ccc(-c2ccc(Cl)cc2Cl)o1	-19	70*	-10	6	-9
CCn1c(SCc2ccccc2Cl)nnc1-c1ccccc1OC	/	/	/	8	/
CN(C)c1ncc(C2=C(Cl)C(=O)C(N3CCCC3)=C(Cl)C2=O)s1	-7	77*	-10	-12	-14
CCCc1ccc(/C=C2\C(=O)c3ccccc3C(O)=C2C(=O)OCC)cc1	/	40	/	/	59
COc1cccc(OC)c1NC(=O)c1nc2c(nnn2Cc2ccccc2Cl)c(=O)[nH]1	-16	33	-6	-11	47
COc1cc(/C=C2/SC(=S)N(Cc3ccccc3)C2=O)cc(Cl)c1O	5	73*	-3	-8	-7
COCc1cc(=O)[nH]c(Nc2nc3ccc(C)cc3o2)n1	-2	70*	-1	-5	-8
O=[N+]([O-])c1ccc(/C=N/Nc2ccc3ccccc3c2)o1	-4	19	25*	15	?
CCOc1ccccc1NC(=O)C(NCCN(C)C)c1ccccc1 (centres undefined)	10	1	8	-6	0
COc1cccc(C2c3c(oc4ccccc4c3=O)C(=O)N2c2ccccn2)c1 (centres undefined)	-5	-2	3	20*	-4
C[C@@H]1COc2cccc(F)c2S(=O)(=O)N1C	/	/	/	8	/
COc1ccccc1Cc1c(-c2ccccc2)nc2ccc(C)cn12	12	/	-4	1	/
Cc1cc(C)c2c(C)nn(-c3ccccc3)c2n1	-1	-6	2	-5	-4
O=c1cc(CSc2ccc(Cl)cc2)nc(-c2ccccn2)[nH]1	-5	97*	-13	-9	112*
SMILES	ARFGAP1 inhibitor	SKKanGAS inh	ASAP1 inh	sPLA2-III inh	Calb FLC
CCOC(=O)/C(=N\Nc1cccc(C(F)(F)F)c1)N(CCOC)CCOC	5	3	-10	6	-7
O=C(CC1CCCC1)N1CC[C@H]2[C@H](CCCN2Cc2cc(F)cc(F)c2)C1	/	/	/	-3	/
N#Cc1ccc(-c2nc3ccccc3c(=O)n2O)cc1	-8	3	-1	4	-6
CC1=C(C(=O)N(C)C)CC(CC(=O)NC2CCCC2)C(=O)N1CCCN1CCCC1=O (centres undefined)	6	/	-14	15	/
CCCNC(=O)c1nnsc1S(=O)c1ccc(Cl)cc1 (centres undefined)	13	17	5	11	2
COCc1nnc(NC(=O)c2ccc(S(=O)(=O)N(C)C3CCCCC3)cc2)o1	-1	62*	3	-11	-3
O=C(C1CCCN1S(=O)(=O)c1ccc(Cl)s1)N1CCN(c2ccccc2)CC1 (centres undefined)	/	/	/	0	/
O=C(NCCc1ccccc1)OCc1cn(-c2ccc(F)cc2)nn1	/	/	/	8	/
COCCCN1C(=O)[C@H](CC(=O)NCc2cccc(C(F)(F)F)c2)[C@]2(C(=O)OC)CCCCC=C12	/	/	/	-6	/
O=C(NC(=S)NNC(=O)c1cccs1)c1ccccc1	9	86*	1	6	0
Cc1cc(N2CCN(C(=O)OC(C)(C)C)C[C@H]2C)ccc1N1C[C@@H](C)O[C@@H](C)C1	-5	/	6	12	/
CCCCc1ccc2nc(NC(=O)c3ccco3)sc2c1	/	/	/	-43	/
O=[N+]([O-])c1ccc(N/N=C/c2c[nH]c3ccccc23)c(S(=O)(=O)Nc2ccc(Cl)cc2)c1	1	77*	19	1	-15
Nc1nc2c(ncn2[C@@H]2O[C@H](C(=O)NC3CCCCC3)[C@@H](O)[C@H]2O)c(=O)[nH]1	1	/	-17	1	/
O=C1N2Cc3ccccc3C2CS(=O)(=O)N1CCc1ccccc1 (centres undefined)	/	/	/	2	/
FC(F)(F)c1ccc(Cn2ccc3ccc(-c4ccc5ccn(Cc6ccccc6)c5c4)cc32)cc1	/	/	/	17	/
O=C1C2C3C=CC(C3)C2C(=O)N1c1cccc2cccnc12 (centres undefined)	0	/	-1	2	/
Cc1ccc2ccc(C(Nc3cccc(C(F)(F)F)c3)c3cccnc3)c(O)c2n1 (centres undefined)	-7	65*	16	1	0
CC(C)CNc1cccc2c1S(=O)(=O)N[C@@H](Cc1ccccc1)CO2	16	/	5	-6	/
CC(C)(C)c1ccc(C(=O)NC(=S)NNC(=O)c2cccs2)cc1	8	104*	-2	4	2
O=C(CSc1cccc[n+]1[O-])c1cc(Cl)ccc1Cl	-8	28	-5	-14	100*
Cc1n[nH]c(=S)n1/N=C/c1ccc(OCc2ccc(Cl)cc2Cl)cc1	-4	-2	13	3	-10
CCCCC(CC)C(=O)Oc1ccc(O)c(C(C)(C)C)c1 (centres undefined)	15	61*	4	-20	29
C=CCN=C1NC(c2cccc(Cl)c2)C(C(=O)OC)=C(C)N1Cc1cccc(C(F)(F)F)c1 (centres undefined)	0	/	-7	-8	/
O=C(N/N=C/c1c[nH]c2ccccc12)c1cc(-c2ccccc2)n[nH]1	2	7	11	-3	-10
Cc1cccc(N2C(=O)CC(SC(=Nc3ccccc3)Nc3ccccc3)C2=O)c1 (centres undefined)	9	2	9	-10	21
O=C1CN(/N=C/c2ccc([N+](=O)[O-])o2)C(=O)N1	8	84*	6	5	-4
